SMILES strings stand for the structures. pEC50: −log10 of the molar value.

The test system of assay [1] is Rhizoctonia solani. The experiment in a line: In vitro fungicidal activity against Rhizoctonia solani assessed as mycelial growth inhibition at 100 mg/l at 26 degC after 48 hr by agar diffusion assay. It is filed as functional. The settings on record: read-out: GI. The method, boiled down: (§1)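 Compound is dissolved in DMF and added aseptically to autoclaved agar that has cooled to about 45-50 °C, giving 100 mg/L in the medium. Solvent never exceeds […]. Plain medium is the blank. A 5 mm mycelial plug, cut from the margin of an actively growing colony, goes in the plate centre. Three replicate plates are sealed and kept at 26 °C in darkness. Colony diameter is read at 48 h. Inhibition % = (control − treated diameter)/control diameter.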
For orientation: Agar diffusion results depend on both activity and mobility in agar.

Assay [2] has as its system Botrytis cinerea. The experiment in a line: In vitro fungicidal activity against Botryotinia fuckeliana assessed as mycelial growth inhibition at 100 mg/l at 26 degC after 48 hr by agar diffusion assay. The settings on record: read-out: GI. It is filed as functional. The method, boiled down: as §1
Assay [3] concerns Fusarium graminearum. The experiment in a line: In vitro fungicidal activity against Fusarium graminearum assessed as mycelial growth inhibition at 100 mg/l at 26 degC after 48 hr by agar diffusion assay. It is filed as functional. The settings on record: read-out: GI. The method, boiled down: as §1
Assay [4] has as its system Colletotrichum gossypii. The experiment in a line: In vitro fungicidal activity against Colletotrichum gossypii assessed as mycelial growth inhibition at 100 mg/l at 26 degC after 48 hr by agar diffusion assay. It is filed as functional. The settings on record: read-out: GI. The method, boiled down: as §1
The subject of assay [5] is Dothiorella gregaria. The experiment in a line: In vitro fungicidal activity against Dothiorella gregaria assessed as mycelial growth inhibition at 100 mg/l at 26 degC after 48 hr by agar diffusion assay. It is filed as functional. The settings on record: read-out: GI. The method, boiled down:
as §1

For assay [6], the system named is Fusarium oxysporum. The experiment in a line: In vitro fungicidal activity against Fusarium oxysporum assessed as mycelial growth inhibition at 100 mg/l at 26 degC after 48 hr by agar diffusion assay. It is filed as functional. The settings on record: read-out: GI. The method, boiled down: as §1
In assay [7] the test system is Fusarium graminearum. The experiment in a line: In vitro fungicidal activity against Fusarium graminearum assessed as mycelial growth inhibition at 50 mg/l at 26 degC after 48 hr by agar diffusion assay. It is filed as functional. The settings on record: read-out: GI.
Assay [8] relates to Fusarium oxysporum. The experiment in a line: In vitro fungicidal activity against Fusarium oxysporum assessed as mycelial growth inhibition at 26 degC after 48 hr by agar diffusion assay. It is filed as functional, organism-based.
The test system of assay [9] is Fusarium graminearum. The experiment in a line: In vitro fungicidal activity against Fusarium graminearum assessed as mycelial growth inhibition at 26 degC after 48 hr by agar diffusion assay. It is filed as functional, organism-based.
The subject of assay [10] is Fusarium oxysporum. The experiment in a line: In vitro fungicidal activity against Fusarium oxysporum assessed as mycelial growth inhibition at 50 mg/l at 26 degC after 48 hr by agar diffusion assay. It is filed as functional. The settings on record: read-out: GI.
In assay [11] the test system is Botrytis cinerea. The experiment in a line: In vitro fungicidal activity against Botryotinia fuckeliana assessed as mycelial growth inhibition at 50 mg/l at 26 degC after 48 hr by agar diffusion assay. It is filed as functional. The settings on record: read-out: GI.
The test system of assay [12] is Rhizoctonia solani. The experiment in a line: In vitro fungicidal activity against Rhizoctonia solani assessed as mycelial growth inhibition at 50 mg/l at 26 degC after 48 hr by agar diffusion assay. It is filed as functional. The settings on record: read-out: GI.
In assay [13] the test system is Dothiorella gregaria. The experiment in a line: In vitro fungicidal activity against Dothiorella gregaria assessed as mycelial growth inhibition at 50 mg/l at 26 degC after 48 hr by agar diffusion assay. It is filed as functional. The settings on record: read-out: GI.
The test system of assay [14] is Colletotrichum gossypii. The experiment in a line: In vitro fungicidal activity against Colletotrichum gossypii assessed as mycelial growth inhibition at 26 degC after 48 hr by agar diffusion assay. It is filed as functional, organism-based.
In assay [15] the test system is Botrytis cinerea. The experiment in a line: In vitro fungicidal activity against Botryotinia fuckeliana assessed as mycelial growth inhibition at 26 degC after 48 hr by agar diffusion assay. It is filed as functional, organism-based.
In assay [16] the test system is Rhizoctonia solani. The experiment in a line: In vitro fungicidal activity against Rhizoctonia solani assessed as mycelial growth inhibition at 26 degC after 48 hr by agar diffusion assay. It is filed as functional, organism-based.
Assay [17] deals with Dothiorella gregaria. The experiment in a line: In vitro fungicidal activity against Dothiorella gregaria assessed as mycelial growth inhibition at 26 degC after 48 hr by agar diffusion assay. It is filed as functional, organism-based.
The subject of assay [18] is Colletotrichum gossypii. The experiment in a line: In vitro fungicidal activity against Colletotrichum gossypii assessed as mycelial growth inhibition at 50 mg/l at 26 degC after 48 hr by agar diffusion assay. The settings on record: read-out: GI. It is filed as functional.

As to `CC[C@H](CCn1cncn1)c1ccccc1`, the inhibition of growth at 100 µg/mL worked out at 80% in the assay with Rhizoctonia solani [1]; 52% in the assay with Botrytis cinerea [2]; 60% in the assay on Fusarium graminearum [3]; 70% in the assay on Colletotrichum gossypii [4]; 81% in the assay with Dothiorella gregaria [5]; 60% in the assay on Fusarium oxysporum [6].
Turning to `CC[C@@H](CCn1cncn1)c1ccccc1`, the inhibition of growth at 100 µg/mL in the assay on Rhizoctonia solani [1] was 75%; in the assay with Botrytis cinerea [2], 52%; in the assay on Fusarium graminearum [3] it was 63%; with Colletotrichum gossypii [4] it was 50%; in the assay with Dothiorella gregaria [5], 60%; with Fusarium oxysporum [6], 55%.
As to `CC[C@H](CCn1cncn1)c1ccc(F)cc1`, the inhibition of growth at 100 µg/mL with Rhizoctonia solani [1] was found to be 82%; with Botrytis cinerea [2], 36%; in the assay with Fusarium graminearum [3], 63%; in the assay with Colletotrichum gossypii [4], 78%; with Dothiorella gregaria [5], 82%; in the assay on Fusarium oxysporum [6] it was 50%.
Take `CC[C@@H](CCn1cncn1)c1ccc(F)cc1`: the inhibition of growth at 100 µg/mL with Rhizoctonia solani [1] was found to be 85%; with Botrytis cinerea [2] it was 52%; with Fusarium graminearum [3], 56%; in the assay on Colletotrichum gossypii [4], 65%; in the assay with Dothiorella gregaria [5], 75%; with Fusarium oxysporum [6] it was 60%.
As to `CC[C@H](CCn1cncn1)c1ccc(Cl)cc1`, the inhibition of growth at 100 µg/mL worked out at 85% with Rhizoctonia solani [1]; 94% in the assay on Botrytis cinerea [2]; 76% in the assay on Fusarium graminearum [3]; 97% in the assay on Colletotrichum gossypii [4]; 93% in the assay with Dothiorella gregaria [5]; 91% in the assay with Fusarium oxysporum [6].
For `CC[C@@H](CCn1cncn1)c1ccc(Cl)cc1`, the inhibition of growth at 100 µg/mL worked out at 83% in the assay on Rhizoctonia solani [1]; 84% with Botrytis cinerea [2]; 73% with Fusarium graminearum [3]; 85% in the assay with Colletotrichum gossypii [4]; 80% in the assay with Dothiorella gregaria [5]; 80% with Fusarium oxysporum [6].
On to `CC[C@H](CCn1cncn1)c1ccc(OC)cc1`, for which the inhibition of growth at 100 µg/mL with Rhizoctonia solani [1] worked out at 60%; with Botrytis cinerea [2] it was 30%; in the assay with Fusarium graminearum [3], 66%; with Colletotrichum gossypii [4], 55%; with Dothiorella gregaria [5], 82%; with Fusarium oxysporum [6] it was 65%.
For `CC[C@@H](CCn1cncn1)c1ccc(OC)cc1`, the inhibition of growth at 100 µg/mL in the assay with Rhizoctonia solani [1] was determined as 73%; in the assay on Botrytis cinerea [2] it was 30%; with Fusarium graminearum [3], 42%; in the assay with Colletotrichum gossypii [4] it was 50%; with Dothiorella gregaria [5], 45%; with Fusarium oxysporum [6] it was 40%.
Take `CCC[C@H](CCn1cncn1)c1ccccc1`: the inhibition of growth at 100 µg/mL was found to be 97% in the assay with Rhizoctonia solani [1]; 98% in the assay on Botrytis cinerea [2]; 83% in the assay with Fusarium graminearum [3]; 92% with Colletotrichum gossypii [4]; 100% with Dothiorella gregaria [5]; 80% in the assay with Fusarium oxysporum [6].
As to `CCC[C@@H](CCn1cncn1)c1ccccc1`, the inhibition of growth at 100 µg/mL in the assay with Rhizoctonia solani [1] was found to be 78%; in the assay with Botrytis cinerea [2] it was 44%; in the assay on Fusarium graminearum [3] it was 52%; in the assay with Colletotrichum gossypii [4], 75%; in the assay on Dothiorella gregaria [5] it was 67%; in the assay with Fusarium oxysporum [6], 55%.
Regarding `CCC[C@H](CCn1cncn1)c1ccc(F)cc1`, the inhibition of growth at 100 µg/mL in the assay with Rhizoctonia solani [1] worked out at 90%; in the assay with Botrytis cinerea [2], 71%; in the assay on Fusarium graminearum [3], 85%; in the assay on Colletotrichum gossypii [4] it was 95%; in the assay with Dothiorella gregaria [5] it was 100%; in the assay with Fusarium oxysporum [6], 82%.
`CCC[C@@H](CCn1cncn1)c1ccc(F)cc1`: the inhibition of growth at 100 µg/mL was found to be 86% in the assay with Rhizoctonia solani [1]; 94% in the assay on Botrytis cinerea [2]; 83% in the assay with Fusarium graminearum [3]; 90% in the assay with Colletotrichum gossypii [4]; 83% with Dothiorella gregaria [5]; 73% with Fusarium oxysporum [6].
On to `CCC[C@H](CCn1cncn1)c1ccc(OC)cc1`, for which the inhibition of growth at 100 µg/mL with Rhizoctonia solani [1] came out at 78%; in the assay on Botrytis cinerea [2] it was 60%; with Fusarium graminearum [3], 66%; in the assay on Colletotrichum gossypii [4], 80%; in the assay on Dothiorella gregaria [5], 90%; in the assay with Fusarium oxysporum [6] it was 90%.
With `CCC[C@@H](CCn1cncn1)c1ccc(OC)cc1`, the inhibition of growth at 100 µg/mL is 90% with Rhizoctonia solani [1]; 92% with Botrytis cinerea [2]; 76% with Fusarium graminearum [3]; 90% with Colletotrichum gossypii [4]; 93% in the assay with Dothiorella gregaria [5]; 75% with Fusarium oxysporum [6].
For `CCCC[C@H](CCn1cncn1)c1ccccc1`, the inhibition of growth at 100 µg/mL came out at 90% with Rhizoctonia solani [1]; 91% with Botrytis cinerea [2]; 71% with Fusarium graminearum [3]; 87% in the assay on Colletotrichum gossypii [4]; 100% in the assay with Dothiorella gregaria [5]; 66% with Fusarium oxysporum [6].
With `CCCC[C@@H](CCn1cncn1)c1ccccc1`, the inhibition of growth at 100 µg/mL turned out to be 87% with Rhizoctonia solani [1]; 91% in the assay on Botrytis cinerea [2]; 71% with Fusarium graminearum [3]; 82% in the assay with Colletotrichum gossypii [4]; 96% with Dothiorella gregaria [5]; 74% in the assay with Fusarium oxysporum [6].
As to `CCCC[C@H](CCn1cncn1)c1ccc(F)cc1`, the inhibition of growth at 50 µg/mL with Fusarium graminearum [7] came out at 89%; in the assay on Fusarium oxysporum [10] it was 99%; in the assay with Botrytis cinerea [11], 100%; in the assay on Rhizoctonia solani [12] it was 99%; in the assay with Dothiorella gregaria [13] it was 100%; in the assay with Colletotrichum gossypii [18], 100%. The inhibition of growth at 100 µg/mL in the assay with Rhizoctonia solani [1] was found to be 100%; with Botrytis cinerea [2] it was 100%; in the assay on Fusarium graminearum [3] it was 95%; in the assay with Colletotrichum gossypii [4], 100%; in the assay with Dothiorella gregaria [5], 100%; with Fusarium oxysporum [6], 100%. The pEC50 with Fusarium oxysporum [8] was 3.95; in the assay with Fusarium graminearum [9], 4.18; with Colletotrichum gossypii [14], 4.21; in the assay with Botrytis cinerea [15], 4.21; in the assay on Rhizoctonia solani [16] it was 4.44; in the assay on Dothiorella gregaria [17], 4.82.
For the compound `CCCC[C@@H](CCn1cncn1)c1ccc(F)cc1`, the inhibition of growth at 50 µg/mL amounted to 70% in the assay with Fusarium graminearum [7]; 88% with Fusarium oxysporum [10]; 81% with Botrytis cinerea [11]; 88% in the assay on Rhizoctonia solani [12]; 71% in the assay with Dothiorella gregaria [13]; 85% with Colletotrichum gossypii [18]. In addition, the inhibition of growth at 100 µg/mL with Rhizoctonia solani [1] was determined as 100%; in the assay with Botrytis cinerea [2], 96%; in the assay with Fusarium graminearum [3], 83%; in the assay on Colletotrichum gossypii [4], 95%; in the assay on Dothiorella gregaria [5] it was 97%; in the assay on Fusarium oxysporum [6], 96%. In addition, the pEC50 in the assay with Fusarium oxysporum [8] is 3.96; in the assay on Fusarium graminearum [9] it was 3.98; in the assay on Colletotrichum gossypii [14], 4.20; in the assay on Botrytis cinerea [15], 4.25; in the assay on Rhizoctonia solani [16] it was 4.31; in the assay on Dothiorella gregaria [17], 4.10.
With `CCCC[C@H](CCn1cncn1)c1ccc(Cl)cc1`, the inhibition of growth at 100 µg/mL with Rhizoctonia solani [1] is 91%; with Botrytis cinerea [2], 88%; with Fusarium graminearum [3], 73%; in the assay with Colletotrichum gossypii [4], 85%; in the assay on Dothiorella gregaria [5], 100%; in the assay on Fusarium oxysporum [6] it was 82%.
In the case of `CCCC[C@@H](CCn1cncn1)c1ccc(Cl)cc1`, the inhibition of growth at 100 µg/mL was 84% with Rhizoctonia solani [1]; 94% in the assay on Botrytis cinerea [2]; 69% in the assay on Fusarium graminearum [3]; 85% in the assay on Colletotrichum gossypii [4]; 97% in the assay with Dothiorella gregaria [5]; 78% with Fusarium oxysporum [6].

By pEC50 is commonly meant the EC50 on a negative log10 scale, so that one unit is a factor of ten.
